Test results: article PMC7746607 (Nature, 2020)

What was measured:
KSR1-luc (KSR-bound MEK) = KSR1-luc (KSR-bound MEK) (UniProt Q02750+Q61097); test: NanoBRET washout, intracellular residence time on KSR1-luc; type: binding, mouse; details: 175-minute time course, range of inhibitor concentrations, tram-bo 1 μM
[1] = target: mouse KSR1-Nanoluc (KSR-bound MEK) (UniProt Q02750+Q61097); test: NanoBRET in-cell steady-state competition with tram-bo tracer on KSR1-luc; type: binding; details: MEK1-luc vs KSR1-luc
mouse KSR1-Nanoluc (KSR-bound MEK), sequence (Q02750 whole entry): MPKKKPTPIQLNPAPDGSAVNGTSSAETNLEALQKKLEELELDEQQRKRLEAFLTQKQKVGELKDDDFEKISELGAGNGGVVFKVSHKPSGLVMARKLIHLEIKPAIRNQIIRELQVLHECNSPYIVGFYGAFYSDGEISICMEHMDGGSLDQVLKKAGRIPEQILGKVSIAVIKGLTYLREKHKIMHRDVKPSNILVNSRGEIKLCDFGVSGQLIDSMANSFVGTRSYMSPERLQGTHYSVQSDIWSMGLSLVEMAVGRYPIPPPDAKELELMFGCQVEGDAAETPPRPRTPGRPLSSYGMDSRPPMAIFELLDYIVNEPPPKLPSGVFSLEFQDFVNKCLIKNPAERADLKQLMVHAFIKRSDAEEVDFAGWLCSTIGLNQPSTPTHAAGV
mouse KSR1-Nanoluc (KSR-bound MEK), sequence (Q61097 whole entry): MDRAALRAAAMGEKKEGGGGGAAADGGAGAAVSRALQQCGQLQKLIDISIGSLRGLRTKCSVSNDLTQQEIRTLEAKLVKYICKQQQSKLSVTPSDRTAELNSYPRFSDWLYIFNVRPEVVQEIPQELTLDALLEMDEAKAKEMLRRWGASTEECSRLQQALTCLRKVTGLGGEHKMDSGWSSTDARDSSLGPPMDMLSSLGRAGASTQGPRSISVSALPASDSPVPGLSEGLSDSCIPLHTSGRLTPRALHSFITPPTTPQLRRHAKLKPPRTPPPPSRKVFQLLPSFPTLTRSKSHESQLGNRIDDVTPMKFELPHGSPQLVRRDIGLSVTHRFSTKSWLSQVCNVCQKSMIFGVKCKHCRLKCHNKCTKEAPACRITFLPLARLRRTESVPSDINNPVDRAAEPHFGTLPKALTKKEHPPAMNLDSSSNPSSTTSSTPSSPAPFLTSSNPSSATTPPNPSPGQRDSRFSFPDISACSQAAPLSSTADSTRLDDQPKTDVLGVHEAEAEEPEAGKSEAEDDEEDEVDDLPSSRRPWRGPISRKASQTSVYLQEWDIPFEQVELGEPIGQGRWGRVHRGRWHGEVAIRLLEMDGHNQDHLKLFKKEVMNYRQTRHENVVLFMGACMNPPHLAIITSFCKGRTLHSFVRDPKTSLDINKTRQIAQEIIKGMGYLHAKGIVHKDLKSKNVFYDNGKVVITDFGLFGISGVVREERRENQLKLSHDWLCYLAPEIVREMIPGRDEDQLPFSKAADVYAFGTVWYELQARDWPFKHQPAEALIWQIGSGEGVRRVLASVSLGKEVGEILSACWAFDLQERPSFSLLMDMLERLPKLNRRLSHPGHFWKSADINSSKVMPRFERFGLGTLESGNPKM

MEK1-luc = MEK1-luc (Homo sapiens, UniProt Q02750); test: NanoBRET washout, intracellular residence time on MEK1-luc; type: binding; details: 175-minute time course, tram-bo 1 μM
MEK1-luc, sequence (Q02750 whole entry): as the sequence (Q02750 whole entry) above

[2] = target: BRAF and MEK1 interaction (Homo sapiens, UniProt Q02750); test: IP/WB of endogenous MEK1 from HCT116 cells, BRAF pulldown; type: cell-based; details: HCT116, 200 nM, 1 hour
BRAF and MEK1 interaction, sequence (Q02750 whole entry): as above
Outline: (§1)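 HCT116 cells were plated 48 h to ~70% confluency, then transfected (Lipofectamine 3000) with FLAG-KSR1 (2.3 μg, WT) or FLAG-BRAF (10 μg, WT). At 24 h cells got 0.1% DMSO or 200 nM test compound for 1 h, then were lysed in NP-40 buffer on ice for 30 min. 250 μg lysate was rotated 4 h at 4 °C with anti-MEK1/Protein A resin, with an IgG control. Anti-FLAG immunoblot; three independent experiments.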

RET-luc = RET-luc (Homo sapiens, UniProt P07949); test: NanoBRET control kinase dose response, RET-luc; type: binding; details: 293T cells, tram-bo or tracer K5
RET-luc, sequence (P07949 29-1114): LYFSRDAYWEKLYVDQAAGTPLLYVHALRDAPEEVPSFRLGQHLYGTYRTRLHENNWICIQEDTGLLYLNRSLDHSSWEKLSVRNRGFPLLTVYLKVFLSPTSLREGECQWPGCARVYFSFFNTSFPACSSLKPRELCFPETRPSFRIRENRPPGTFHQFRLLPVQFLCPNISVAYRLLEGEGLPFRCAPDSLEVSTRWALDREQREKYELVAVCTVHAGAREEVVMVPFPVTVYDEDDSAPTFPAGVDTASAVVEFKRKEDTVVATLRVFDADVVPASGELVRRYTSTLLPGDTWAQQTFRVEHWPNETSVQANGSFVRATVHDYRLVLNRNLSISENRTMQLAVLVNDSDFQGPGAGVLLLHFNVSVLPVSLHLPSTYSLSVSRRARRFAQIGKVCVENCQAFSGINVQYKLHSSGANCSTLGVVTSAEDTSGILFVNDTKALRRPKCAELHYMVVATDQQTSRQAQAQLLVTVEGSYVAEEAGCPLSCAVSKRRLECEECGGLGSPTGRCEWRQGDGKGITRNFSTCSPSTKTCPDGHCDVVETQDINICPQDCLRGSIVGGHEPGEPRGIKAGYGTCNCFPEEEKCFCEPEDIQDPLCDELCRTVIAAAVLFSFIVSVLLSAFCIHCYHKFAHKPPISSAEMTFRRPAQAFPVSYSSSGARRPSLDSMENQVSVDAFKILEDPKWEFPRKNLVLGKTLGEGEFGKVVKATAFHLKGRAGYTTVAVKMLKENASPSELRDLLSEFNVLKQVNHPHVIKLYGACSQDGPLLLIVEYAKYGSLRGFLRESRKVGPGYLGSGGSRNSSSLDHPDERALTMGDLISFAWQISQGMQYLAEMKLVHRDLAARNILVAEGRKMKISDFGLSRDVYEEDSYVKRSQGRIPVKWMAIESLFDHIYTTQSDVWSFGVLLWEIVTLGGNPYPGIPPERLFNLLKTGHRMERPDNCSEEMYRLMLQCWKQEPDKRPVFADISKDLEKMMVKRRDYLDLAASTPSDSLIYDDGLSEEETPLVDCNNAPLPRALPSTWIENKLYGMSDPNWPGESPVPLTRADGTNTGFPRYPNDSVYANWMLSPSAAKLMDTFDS

SRC-luc = SRC-luc (Homo sapiens, UniProt P12931); test: NanoBRET control kinase dose response, SRC-luc; type: binding; details: 293T cells, tram-bo or tracer K4
SRC-luc, sequence (P12931 whole entry): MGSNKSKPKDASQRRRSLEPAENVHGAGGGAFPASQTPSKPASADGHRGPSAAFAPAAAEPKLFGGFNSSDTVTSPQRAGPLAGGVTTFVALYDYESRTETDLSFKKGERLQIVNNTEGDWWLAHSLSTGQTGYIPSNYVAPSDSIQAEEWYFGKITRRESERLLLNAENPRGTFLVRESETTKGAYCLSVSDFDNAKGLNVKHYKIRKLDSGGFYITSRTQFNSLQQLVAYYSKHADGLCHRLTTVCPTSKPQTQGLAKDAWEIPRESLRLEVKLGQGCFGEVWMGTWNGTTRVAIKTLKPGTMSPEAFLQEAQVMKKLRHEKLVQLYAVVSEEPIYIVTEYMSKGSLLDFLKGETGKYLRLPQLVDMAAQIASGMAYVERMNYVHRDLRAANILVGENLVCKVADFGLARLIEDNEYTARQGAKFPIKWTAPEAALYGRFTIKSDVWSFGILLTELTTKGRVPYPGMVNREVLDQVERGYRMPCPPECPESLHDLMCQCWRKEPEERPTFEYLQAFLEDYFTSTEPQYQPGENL

[3] = target: KSR1 and MEK1 interaction (UniProt Q02750+Q61097); type: cell-based, mouse KSR1, human HCT116 cells; details: HCT116, wild-type KSR1, 200 nM, 1 hour
KSR1 and MEK1 interaction, sequence (Q02750 whole entry): as the sequence (Q02750 whole entry) above
KSR1 and MEK1 interaction, sequence (Q61097 whole entry): as the sequence (Q61097 whole entry) above
Outline: as §1

KSR1-luc (KSR-bound MEK), sequence (Q02750 whole entry): as the sequence (Q02750 whole entry) above
KSR1-luc (KSR-bound MEK), sequence (Q61097 whole entry): as the sequence (Q61097 whole entry) above

Structure (SMILES)	dissociation after washout on KSR1-luc (BRET signal recovery) (KSR1-luc (KSR-bound MEK))	difference in potency (IC50) between KSR1-luc and MEK1-luc [1]	dissociation after washout on MEK1-luc (MEK1-luc)	co-immunoprecipitation of BRAF via endogenous MEK [2]	dose response on RET-luc (RET-luc)	dose response on SRC-luc (SRC-luc)	co-immunoprecipitation of KSR1 via endogenous MEK [3]
O=C(c1ccc(F)c(F)c1Nc1ccc(I)cc1F)N1CC(O)([C@@H]2CCCCN2)C1 [cobimetinib, Cobimetinib]	dissociated more readily	~ 20 fold	dissociated more readily				
CC(=O)Nc1cccc(-n2c(=O)n(C3CC3)c(=O)c3c(Nc4ccc(I)cc4F)n(C)c(=O)c(C)c32)c1 [trametinib, Trametinib]				diminished binding of BRAF	no discernible dose response	no discernible dose response	sustained pulldown of KSR1
